Results taken from ChEMBL document CHEMBL1147076, “Antitumor activity of MLN8054, an orally active small-molecule inhibitor of Aurora A kinase” (Proc Natl Acad Sci U S A, 2007).

Assays:
[1] = molecular target: Protein kinase C epsilon type (Homo sapiens) (UniProt Q02156); assay: Activity of human PKCepsilon kinase at 1 uM
Method in brief: (§1)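 Single-point kinase profiling: each kinase in a 226-kinase panel tested with compound at 1 μM and ATP at 10 μM in every assay, run by an external screening service.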

[2] = Inhibition of PKC by radioactive flashplate assay
[3] = Inhibition of Abl kinase at 1 uM
Mus musculus = assay: Toxicity in human PC3 cells xenografted into athymic nude NCR nu/nu mouse assessed as decrease in body weight at 30 mg/kg, BID after 21 days; format: organism-based, PC-3; parameters: dose 30 mg/kg; scale not given: the % may be the effect or the level left; details: in vivo, 504 h
Method in brief: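 Male athymic nude NCR nu/nu mice were given PC-3 cells (2 × 10^6) s.c. in the right flank. Drug in 10% hydroxypropyl-β-cyclodextrin/5% sodium bicarbonate was given orally twice daily for 21 days. Average loss of initial body weight was recorded on day 21 of treatment.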

[4] = molecular target: Protein kinase C zeta type (Homo sapiens) (UniProt Q05513); assay: Activity of human PKCzeta kinase at 1 uM
Method in brief: (§2)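 Single-point screen in a 226-kinase panel run by an outside service. Test compound at 1 μM with ATP at 10 μM in every assay. Other assay conditions are not given.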

[5] = molecular target: Casein kinase I isoform delta (Homo sapiens) (UniProt P48730); assay: Activity of human CK1delta kinase at 1 uM; method in brief: as §1
[6] = molecular target: cGMP-dependent protein kinase 1 (Homo sapiens) (UniProt Q13976); assay: Activity of human PKG1-beta kinase at 1 uM; method in brief: as §1
[7] = molecular target: Testis-specific serine/threonine-protein kinase 2 (Homo sapiens) (UniProt Q96PF2); assay: Activity of human TSSK2 kinase at 1 uM; method in brief: as §2
[8] = molecular target: Serine/threonine-protein kinase PAK 4 (Homo sapiens) (UniProt O96013); assay: Activity of human PAK4 kinase at 1 uM; method in brief: as §2
[9] = Inhibition of PKA by radioactive flashplate assay
[10] = molecular target: Tyrosine-protein kinase BTK (Homo sapiens) (UniProt Q06187); assay: Activity of human BTK kinase at 1 uM
[11] = molecular target: Tyrosine-protein kinase Blk (Mus musculus) (UniProt P16277); assay: Activity of mouse Blk kinase at 1 uM
Method in brief: (§3)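 Single-concentration screen across a 226-kinase panel run by an outside provider; test compound at 1 μM with 10 μM ATP in every assay. Other conditions not detailed.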

[12] = molecular target: Homeodomain-interacting protein kinase 2 (Homo sapiens) (UniProt Q9H2X6); assay: Activity of human HIPK2 kinase at 1 uM; method in brief: as §1
PC-3 [13] = assay: Cell cycle arrest in human PC3 cells by accumulation at >4N phase at 1 uM after 24 hrs by flow cytometry relative to control; format: functional
NCI-H460 = assay: Antiproliferative activity against human H460 cells after 96 hrs by BrdU cell proliferation ELISA; format: functional, cell-based; details: NCI-H460, 96 h
Method in brief: (§4)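 BrdU incorporation proliferation assay on cultured human tumor lines; IC50 values derived from growth inhibition.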

[14] = molecular target: Serine/threonine-protein kinase Nek7 (Homo sapiens) (UniProt Q8TDX7); assay: Activity of human NEK7 kinase at 1 uM; method in brief: as §2
PC-3 [15] = assay: Cell cycle arrest in human PC3 cells by accumulation at G2/M phase at 4 uM after 24 hrs by flow cytometry relative to control; format: functional
Method in brief: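 DNA content profiles by flow cytometry of PC-3 prostate tumor cells exposed to drug diluted in DMSO for 24 or 48 h. Phase distribution was compared with DMSO-treated control cells.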

[16] = molecular target: Cyclin-dependent kinase 7/ cyclin H (Homo sapiens) (UniProt P51946+P50613); assay: Activity of human CDK7/cyclin H/MAT1 kinase at 1 uM; format: protein-complex assay; method in brief: as §1
[17] = molecular target: cAMP-dependent protein kinase catalytic subunit PRKX (Homo sapiens) (UniProt P51817); assay: Activity of human PrKX kinase at 1 uM; method in brief: as §2
[18] = molecular target: Maternal embryonic leucine zipper kinase (Homo sapiens) (UniProt Q14680); assay: Activity of human MELK kinase at 1 uM; method in brief: as §1
[19] = molecular target: Calcium/calmodulin-dependent protein kinase type IV (Homo sapiens) (UniProt Q16566); assay: Activity of human CaMK4 kinase at 1 uM
[20] = molecular target: Cyclin-dependent kinase 2/cyclin A (Homo sapiens) (UniProt P24941+P20248+P78396); assay: Activity of human CDK2/cyclin A kinase at 1 uM; format: protein-complex assay
[21] = molecular target: Serine/threonine-protein kinase BRSK2 (Homo sapiens) (UniProt Q8IWQ3); assay: Activity of human BrSK2 kinase at 1 uM
PC-3 [22] = assay: Cell cycle arrest in human PC3 cells by accumulation at >4N phase at 4 uM after 48 hrs by flow cytometry relative to control; format: functional
[23] = molecular target: Rho-associated protein kinase 2 (Homo sapiens) (UniProt O75116); assay: Activity of human ROCK2 kinase at 1 uM; method in brief: as §2
[24] = molecular target: Dual specificity mitogen-activated protein kinase kinase 7 (Homo sapiens) (UniProt O14733); assay: Activity of human MKK7-beta kinase at 1 uM
[25] = molecular target: Mitogen-activated protein kinase 13 (Homo sapiens) (UniProt O15264); assay: Activity of human SAPK4 kinase at 1 uM; method in brief: as §2
MCF7 = assay: Antiproliferative activity against human MCF7 cells after 96 hrs by BrdU cell proliferation ELISA; format: functional, cell-based; details: MCF7, 96 h; method in brief: as §4
[26] = molecular target: Calcium/calmodulin-dependent protein kinase type II subunit gamma (Homo sapiens) (UniProt Q13555); assay: Activity of human CaMK2gamma kinase at 1 uM; method in brief: as §1
[27] = molecular target: Proto-oncogene tyrosine-protein kinase receptor Ret (Homo sapiens) (UniProt P07949); assay: Activity of human Ret kinase at 1 uM; method in brief: as §3
[28] = molecular target: Glycogen synthase kinase-3 alpha (Homo sapiens) (UniProt P49840); assay: Activity of human GSK3-alpha kinase at 1 uM
[29] = molecular target: Tyrosine-protein kinase Lck (Homo sapiens) (UniProt P06239); assay: Activity of human Lck kinase at 1 uM; method in brief: as §1
[30] = molecular target: Serine/threonine-protein kinase PAK 3 (Homo sapiens) (UniProt O75914); assay: Activity of human PAK3 kinase at 1 uM; method in brief: as §2
[31] = molecular target: Activin receptor type-1B (Homo sapiens) (UniProt P36896); assay: Activity of human ALK4 kinase at 1 uM
[32] = molecular target: Serine/threonine-protein kinase PAK 2 (Homo sapiens) (UniProt Q13177); assay: Activity of human PAK2 kinase at 1 uM; method in brief: as §2
[33] = molecular target: Insulin-like growth factor 1 receptor (Homo sapiens) (UniProt P08069); assay: Activity of human IGF1R kinase at 1 uM
[34] = molecular target: Inhibitor of nuclear factor kappa-B kinase subunit alpha (Homo sapiens) (UniProt O15111); assay: Activity of human IKKalpha kinase at 1 uM; method in brief: as §1
SW480 = assay: Antiproliferative activity against human SW480 cells after 96 hrs by BrdU cell proliferation ELISA; format: functional, cell-based; details: SW480, 96 h; method in brief: as §4
[35] = molecular target: Focal adhesion kinase 1 (Homo sapiens) (UniProt Q05397); assay: Activity of human FAK kinase at 1 uM
[36] = molecular target: Ephrin type-B receptor 2 (Homo sapiens) (UniProt P29323); assay: Activity of human EphB2 kinase at 1 uM; method in brief: as §1
[37] = molecular target: G protein-coupled receptor kinase 6 (Homo sapiens) (UniProt P43250); assay: Activity of human GRK6 kinase at 1 uM

Chain of Calcium/calmodulin-dependent protein kinase type II subunit gamma (Homo sapiens) (Q13555 whole entry): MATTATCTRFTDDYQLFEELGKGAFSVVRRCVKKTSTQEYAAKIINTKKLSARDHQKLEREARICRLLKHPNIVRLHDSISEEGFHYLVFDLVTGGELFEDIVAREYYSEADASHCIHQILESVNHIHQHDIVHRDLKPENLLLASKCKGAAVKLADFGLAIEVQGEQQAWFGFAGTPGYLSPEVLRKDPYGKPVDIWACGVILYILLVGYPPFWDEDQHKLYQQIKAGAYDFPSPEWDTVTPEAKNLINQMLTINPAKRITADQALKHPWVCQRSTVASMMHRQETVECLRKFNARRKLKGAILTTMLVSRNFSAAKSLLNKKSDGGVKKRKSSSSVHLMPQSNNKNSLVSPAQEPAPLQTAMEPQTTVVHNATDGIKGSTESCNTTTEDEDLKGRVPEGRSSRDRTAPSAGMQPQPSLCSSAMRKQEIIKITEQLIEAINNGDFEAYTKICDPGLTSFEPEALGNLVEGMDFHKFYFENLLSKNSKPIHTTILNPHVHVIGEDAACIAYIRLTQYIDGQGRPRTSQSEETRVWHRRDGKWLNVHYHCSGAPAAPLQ
Chain of Tyrosine-protein kinase Blk (Mus musculus) (P16277 whole entry): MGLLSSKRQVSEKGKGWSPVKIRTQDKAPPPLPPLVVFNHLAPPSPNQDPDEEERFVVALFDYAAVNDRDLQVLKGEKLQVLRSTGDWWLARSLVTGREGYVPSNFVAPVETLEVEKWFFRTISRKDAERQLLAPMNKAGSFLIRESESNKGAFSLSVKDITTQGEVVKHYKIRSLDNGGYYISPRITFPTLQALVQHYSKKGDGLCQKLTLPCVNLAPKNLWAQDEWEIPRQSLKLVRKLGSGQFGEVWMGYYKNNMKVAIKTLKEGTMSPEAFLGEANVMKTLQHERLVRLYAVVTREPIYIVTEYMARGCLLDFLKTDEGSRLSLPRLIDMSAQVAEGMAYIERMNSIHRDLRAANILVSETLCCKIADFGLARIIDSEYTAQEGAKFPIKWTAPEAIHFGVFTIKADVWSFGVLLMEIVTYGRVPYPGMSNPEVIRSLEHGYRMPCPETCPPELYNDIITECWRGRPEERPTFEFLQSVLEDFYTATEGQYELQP
Chain of Focal adhesion kinase 1 (Homo sapiens) (Q05397 2-1052 limits assumed): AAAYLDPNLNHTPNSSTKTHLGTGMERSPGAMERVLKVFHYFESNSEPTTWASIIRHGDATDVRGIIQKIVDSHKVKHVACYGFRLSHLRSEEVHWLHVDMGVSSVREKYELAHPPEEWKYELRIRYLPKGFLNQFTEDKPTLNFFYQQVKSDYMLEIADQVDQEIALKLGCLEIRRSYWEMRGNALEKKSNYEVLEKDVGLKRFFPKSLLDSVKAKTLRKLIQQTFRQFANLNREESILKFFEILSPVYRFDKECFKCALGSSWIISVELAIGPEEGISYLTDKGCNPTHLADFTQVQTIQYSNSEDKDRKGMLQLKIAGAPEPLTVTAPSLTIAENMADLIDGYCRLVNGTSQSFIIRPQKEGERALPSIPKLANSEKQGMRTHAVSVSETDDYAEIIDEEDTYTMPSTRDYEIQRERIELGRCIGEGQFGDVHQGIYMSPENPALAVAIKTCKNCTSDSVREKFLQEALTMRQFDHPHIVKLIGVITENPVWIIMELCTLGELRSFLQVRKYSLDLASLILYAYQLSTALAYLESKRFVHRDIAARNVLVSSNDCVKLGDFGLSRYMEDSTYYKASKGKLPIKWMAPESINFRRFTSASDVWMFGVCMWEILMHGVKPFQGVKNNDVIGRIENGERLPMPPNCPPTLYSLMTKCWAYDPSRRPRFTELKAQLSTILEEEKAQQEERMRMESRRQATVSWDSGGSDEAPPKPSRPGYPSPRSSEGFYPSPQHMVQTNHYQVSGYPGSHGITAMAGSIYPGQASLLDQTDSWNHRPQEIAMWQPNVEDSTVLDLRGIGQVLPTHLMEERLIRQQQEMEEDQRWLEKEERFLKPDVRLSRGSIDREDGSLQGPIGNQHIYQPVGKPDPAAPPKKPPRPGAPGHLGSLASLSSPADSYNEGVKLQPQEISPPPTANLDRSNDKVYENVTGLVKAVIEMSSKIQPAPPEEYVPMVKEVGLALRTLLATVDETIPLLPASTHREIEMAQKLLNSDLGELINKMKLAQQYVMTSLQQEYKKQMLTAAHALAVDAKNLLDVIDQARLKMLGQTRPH
Chain of Calcium/calmodulin-dependent protein kinase type IV (Homo sapiens) (Q16566 whole entry): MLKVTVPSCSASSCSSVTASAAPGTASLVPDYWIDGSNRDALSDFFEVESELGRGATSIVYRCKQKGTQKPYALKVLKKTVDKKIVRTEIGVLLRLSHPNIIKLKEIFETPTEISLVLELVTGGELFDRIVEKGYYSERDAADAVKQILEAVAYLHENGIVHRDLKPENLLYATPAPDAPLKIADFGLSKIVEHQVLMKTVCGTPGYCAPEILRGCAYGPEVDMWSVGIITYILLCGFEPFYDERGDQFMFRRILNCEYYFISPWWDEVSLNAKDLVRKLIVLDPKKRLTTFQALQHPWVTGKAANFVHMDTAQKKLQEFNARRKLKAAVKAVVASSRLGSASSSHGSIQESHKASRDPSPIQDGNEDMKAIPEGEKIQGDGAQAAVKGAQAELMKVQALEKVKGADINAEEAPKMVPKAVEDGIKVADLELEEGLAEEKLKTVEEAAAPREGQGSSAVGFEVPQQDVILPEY
Chain of Ephrin type-B receptor 2 (Homo sapiens) (P29323 whole entry): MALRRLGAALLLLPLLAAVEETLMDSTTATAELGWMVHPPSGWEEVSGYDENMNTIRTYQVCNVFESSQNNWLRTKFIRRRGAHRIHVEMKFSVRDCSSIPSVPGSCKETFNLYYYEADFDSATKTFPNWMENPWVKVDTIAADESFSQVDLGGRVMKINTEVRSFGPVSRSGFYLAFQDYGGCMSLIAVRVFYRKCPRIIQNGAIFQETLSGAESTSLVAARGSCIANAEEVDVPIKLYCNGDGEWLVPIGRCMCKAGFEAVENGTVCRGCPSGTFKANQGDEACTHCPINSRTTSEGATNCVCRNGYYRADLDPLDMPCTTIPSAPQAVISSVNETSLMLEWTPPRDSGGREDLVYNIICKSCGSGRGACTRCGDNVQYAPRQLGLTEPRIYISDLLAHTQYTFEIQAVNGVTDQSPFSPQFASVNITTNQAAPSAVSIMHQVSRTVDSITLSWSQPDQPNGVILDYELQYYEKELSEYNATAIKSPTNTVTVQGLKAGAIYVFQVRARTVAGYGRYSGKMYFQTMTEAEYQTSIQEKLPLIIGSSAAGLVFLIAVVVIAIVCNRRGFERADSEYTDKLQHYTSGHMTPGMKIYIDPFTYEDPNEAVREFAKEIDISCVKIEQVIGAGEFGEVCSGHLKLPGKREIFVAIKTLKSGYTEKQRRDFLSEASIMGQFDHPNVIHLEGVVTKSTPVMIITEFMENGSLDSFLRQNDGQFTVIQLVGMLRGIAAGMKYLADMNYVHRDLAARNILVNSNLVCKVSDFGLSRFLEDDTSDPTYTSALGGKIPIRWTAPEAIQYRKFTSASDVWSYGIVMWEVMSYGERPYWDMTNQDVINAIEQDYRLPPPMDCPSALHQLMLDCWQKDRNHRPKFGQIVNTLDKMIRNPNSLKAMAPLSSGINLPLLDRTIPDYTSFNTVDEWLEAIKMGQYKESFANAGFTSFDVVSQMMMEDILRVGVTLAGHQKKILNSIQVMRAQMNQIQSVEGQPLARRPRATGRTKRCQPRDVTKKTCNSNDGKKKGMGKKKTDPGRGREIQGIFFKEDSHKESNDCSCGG
Chain of Tyrosine-protein kinase Lck (Homo sapiens) (P06239 2-509 limits assumed): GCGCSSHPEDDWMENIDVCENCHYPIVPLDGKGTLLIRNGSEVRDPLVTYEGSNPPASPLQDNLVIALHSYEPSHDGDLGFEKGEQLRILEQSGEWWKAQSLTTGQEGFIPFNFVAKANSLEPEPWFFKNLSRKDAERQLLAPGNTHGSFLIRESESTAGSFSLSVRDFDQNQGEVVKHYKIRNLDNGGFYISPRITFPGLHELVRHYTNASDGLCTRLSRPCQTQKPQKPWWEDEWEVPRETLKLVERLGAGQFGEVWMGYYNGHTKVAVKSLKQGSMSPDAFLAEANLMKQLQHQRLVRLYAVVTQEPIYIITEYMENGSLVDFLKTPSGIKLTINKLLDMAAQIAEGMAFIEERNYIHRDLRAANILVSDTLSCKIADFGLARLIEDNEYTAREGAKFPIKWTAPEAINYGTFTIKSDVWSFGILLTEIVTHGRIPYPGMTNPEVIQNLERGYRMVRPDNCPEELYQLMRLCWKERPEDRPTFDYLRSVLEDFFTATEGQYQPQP
Chain of Tyrosine-protein kinase BTK (Homo sapiens) (Q06187 whole entry): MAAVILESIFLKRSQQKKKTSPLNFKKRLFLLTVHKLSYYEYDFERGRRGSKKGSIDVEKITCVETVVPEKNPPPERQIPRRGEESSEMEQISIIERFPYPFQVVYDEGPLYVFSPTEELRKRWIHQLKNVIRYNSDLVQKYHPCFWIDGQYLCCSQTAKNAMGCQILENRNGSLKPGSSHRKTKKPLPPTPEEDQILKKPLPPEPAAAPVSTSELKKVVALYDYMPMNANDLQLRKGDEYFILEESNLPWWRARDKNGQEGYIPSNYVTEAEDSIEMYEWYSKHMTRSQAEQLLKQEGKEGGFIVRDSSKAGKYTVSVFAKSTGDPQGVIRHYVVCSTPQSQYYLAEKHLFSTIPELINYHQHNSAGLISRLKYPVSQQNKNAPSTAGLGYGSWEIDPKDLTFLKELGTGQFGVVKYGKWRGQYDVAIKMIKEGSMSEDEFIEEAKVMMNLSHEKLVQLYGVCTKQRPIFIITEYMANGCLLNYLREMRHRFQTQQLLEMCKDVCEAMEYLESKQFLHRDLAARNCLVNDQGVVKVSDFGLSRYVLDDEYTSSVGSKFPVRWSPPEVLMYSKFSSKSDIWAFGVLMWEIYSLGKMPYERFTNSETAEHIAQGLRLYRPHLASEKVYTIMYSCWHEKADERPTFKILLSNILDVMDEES

## O=C(O)c1ccc(Nc2ncc3c(n2)-c2ccc(Cl)cc2C(c2c(F)cccc2F)=NC3)cc1 [MLN-8054]
[1]
  Activity: 123%
[2]
  IC50: > 100000 nM
[3]
  inhibition: 76%
Mus musculus
  Activity: 5.4%
[4]
  Activity: 99%
[5]
  Activity: 129%
[6]
  Activity: 109%
[7]
  Activity: 101%
[8]
  Activity: 96%
[9]
  IC50: 19000 nM
[10]
  Activity: 90%
[11]
  Activity: 53%
[12]
  Activity: 112%
PC-3 [13]
  Activity: 3.7%
NCI-H460
  IC50: 110 nM
[14]
  Activity: 99%
PC-3 [15]
  Activity: 58.8%
[16]
  Activity: 105%
[17]
  Activity: 99%
[18]
  Activity: 79%
[19]
  Activity: 104%
[20]
  Activity: 96%
[21]
  Activity: 99%
PC-3 [22]
  Activity: 21.4%
[23]
  Activity: 100%
[24]
  Activity: 95%
[25]
  Activity: 87%
MCF7
  IC50: 670 nM
[26]
  Activity: 112%
[27]
  Activity: 80%
[28]
  Activity: 110%
[29]
  Activity: 59%
[30]
  Activity: 94%
[31]
  Activity: 115%
[32]
  Activity: 100%
[33]
  Activity: 88%
[34]
  Activity: 114%
SW480
  IC50: 860 nM
[35]
  Activity: 110%
[36]
  Activity: 69%
[37]
  Activity: 110%
